Active and inactive are the calls of the source. No cut-off for these calls is given here.

Series [1] concerns the target Platelet-derived growth factor receptor alpha (Homo sapiens) (UniProt P16234). In words: Inhibition of PDGFRalpha (unknown origin) assessed as remaining activity at 1 uM by Kinome scan method relative to control. In a few lines:
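KINOMEscan active-site competition binding assay at 1 μM against 468 kinases. Ctrl% = (test − positive control)/(negative control DMSO − positive control) × 100; lower values mean tighter binding.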

For series [2], the target named is Serine/threonine-protein kinase RIO3 (Homo sapiens) (UniProt O14730). Kind of series: Inhibition of RIOK3 (unknown origin) assessed as remaining activity at 1 uM by Kinome scan method relative to control.
Series [3] concerns Mus musculus. In words: Protection against duct ligation-induced mouse assessed as low level in collagen deposition at 1 mg/kg, ip administration daily for 10 days by Sirius Red staining. It counts as functional, organism-based. Particulars: Liver, time 10.0 day.
In series [4] the target is Mitogen-activated protein kinase kinase kinase 2 (Homo sapiens, UniProt Q9Y2U5). Kind of series: Binding affinity to MAP3K2 (unknown origin) assessed as dissociation constant.
The target in series [5] is Tyrosine-protein kinase Fgr (Homo sapiens) (UniProt P09769). In words: Inhibition of FGR (unknown origin) assessed as remaining activity at 1 uM by Kinome scan method relative to control.
Series [6] addresses Serine/threonine-protein kinase Nek10 (Homo sapiens) (UniProt Q6ZWH5). In words: Inhibition of NEK10 (unknown origin) assessed as remaining activity at 1 uM by Kinome scan method relative to control.
For series [7], the target named is Mitogen-activated protein kinase kinase kinase 10 (Homo sapiens) (UniProt Q02779). In words: Inhibition of MLK2 (unknown origin) assessed as remaining activity at 1 uM by Kinome scan method relative to control.
For series [8], the target named is Serine/threonine-protein kinase ULK2 (Homo sapiens) (UniProt Q8IYT8). In words: Inhibition of ULK2 (unknown origin) assessed as remaining activity at 1 uM by Kinome scan method relative to control.
For series [9], the system named is Epidermal growth factor receptor (Homo sapiens), P00533 [UNDEFINED MUTATION]. In words: Inhibition of EGFR E746-A750del mutant (unknown origin) assessed as remaining activity at 1 uM by Kinome scan method relative to control.
Series [10] addresses Leukocyte tyrosine kinase receptor (Homo sapiens) (UniProt P29376). Kind of series: Inhibition of LTK (unknown origin) assessed as remaining activity at 1 uM by Kinome scan method relative to control.
The subject of series [11] is HepG2. In words: Inhibition of Flag-tagged MST1 Y101F/D109A mutant (unknown origin) in human HepG2 cells assessed as MOB1 phosphorylation level at 0.3 to 10 uM by immunoblot analysis. Particulars: dose 0.3-10 µM. It is filed as cell-based.
The subject of series [12] is Mus musculus. In words: Anti-colitis activity against DSS-induced mouse assessed as high Ki67-positive proliferating cells at 1 mg/kg, ip administrated daily for 8 days by IHC staining. The settings on record: Colon, time 8.0 day. It is filed as functional, organism-based. The gist of the method:
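Wild-type mice received oral DSS for 7 days with vehicle or 1 mg/kg daily. Colon sections were stained by IHC for YAP, BrdU and Ki67, and positive cells were quantified per animal. Means ± SD, n = 10, Student's t test.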

In series [13] the target is Mitogen-activated protein kinase kinase kinase kinase 3 (Homo sapiens) (UniProt Q8IVH8). Kind of series: Inhibition of MAP4K3 (unknown origin) assessed as remaining activity at 1 uM by Kinome scan method relative to control.
The target in series [14] is Phosphatidylinositol 3-kinase C2 domain-containing subunit gamma (Homo sapiens) (UniProt O75747). Kind of series: Inhibition of PIK3C2G (unknown origin) assessed as remaining activity at 1 uM by Kinome scan method relative to control.
The target of series [15] is Discoidin domain-containing receptor 2 (Homo sapiens) (UniProt Q16832). In words: Inhibition of DDR2 (unknown origin) assessed as remaining activity at 1 uM by Kinome scan method relative to control.
Series [16] has as its system Epidermal growth factor receptor (Homo sapiens), P00533 [UNDEFINED MUTATION]. In words: Inhibition of EGFR L747-E749del/A750P mutant (unknown origin) assessed as remaining activity at 1 uM by Kinome scan method relative to control.
The nature of series [17]: AUC (0 to t) in male Sprague-Dawley rat at 10 mg/kg, po measured for 24 hrs by LC-MS/MS analysis. It counts as ADME, organism-based. Particulars: in vivo. In a few lines:
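Sprague-Dawley rats, single intravenous or oral dose. Parameters (half-life, AUC, bioavailability) reported in a supplementary table.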

Series [18] deals with Glycogen synthase kinase-3 alpha (Homo sapiens) (UniProt P49840). Kind of series: Inhibition of GSK3alpha (unknown origin) assessed as remaining activity at 1 uM by Kinome scan method relative to control.
Series [19] addresses Protein kinase C delta type (Homo sapiens) (UniProt Q05655). Kind of series: Inhibition of PRKCD (unknown origin) assessed as remaining activity at 1 uM by Kinome scan method relative to control.
Series [20] deals with Tyrosine-protein kinase BTK (Homo sapiens) (UniProt Q06187). In words: Inhibition of BTK (unknown origin) assessed as remaining activity at 1 uM by Kinome scan method relative to control. The gist of the method:
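Active-site-dependent competition-binding (KINOMEscan) panel of 468 kinases, test compound at 1 μM (from a 10 mM DMSO stock). Read-out is ctrl% = (test signal − positive control signal)/(negative control signal − positive control signal) × 100. DMSO is the negative control (100%) and a control compound is the positive control (0%). Lower ctrl% means tighter binding.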

Series [21] relates to Receptor-type tyrosine-protein kinase FLT3 (Homo sapiens), P36888 [D835H]. Kind of series: Inhibition of FLT3 D835H mutant (unknown origin) assessed as remaining activity at 1 uM by Kinome scan method relative to control.
In series [22] the test system is HepG2. In words: Induction of apoptosis in human HepG2 cells assessed as early apoptosis cells at 3 uM by annexinV staining (Rvb =4.16 %). It counts as functional.
Series [23] deals with T1, Serine/threonine-protein kinase 4 (Homo sapiens, UniProt Q13043).
T1 sequence (Q13043 whole entry): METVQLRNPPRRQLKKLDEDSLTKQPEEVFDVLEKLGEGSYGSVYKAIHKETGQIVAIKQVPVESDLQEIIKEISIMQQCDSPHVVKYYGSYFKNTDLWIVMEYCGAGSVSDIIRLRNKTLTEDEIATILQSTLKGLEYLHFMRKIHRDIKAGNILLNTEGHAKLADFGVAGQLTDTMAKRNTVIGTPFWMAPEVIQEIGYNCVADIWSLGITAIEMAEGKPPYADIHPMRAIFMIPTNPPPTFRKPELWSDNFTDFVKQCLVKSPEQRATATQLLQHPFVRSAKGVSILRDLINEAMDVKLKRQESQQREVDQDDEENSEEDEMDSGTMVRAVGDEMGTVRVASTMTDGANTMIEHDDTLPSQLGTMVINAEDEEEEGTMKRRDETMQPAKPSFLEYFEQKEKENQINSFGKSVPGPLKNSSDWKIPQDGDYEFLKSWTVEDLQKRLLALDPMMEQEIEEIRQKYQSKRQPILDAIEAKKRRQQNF
In words: Inhibition of MST1 (unknown origin) in presence of ATP by enzymatic assay.

Sequence of Epidermal growth factor receptor (Homo sapiens), P00533 [UNDEFINED MUTATION] (P00533 whole entry, looked up, stated change not applied): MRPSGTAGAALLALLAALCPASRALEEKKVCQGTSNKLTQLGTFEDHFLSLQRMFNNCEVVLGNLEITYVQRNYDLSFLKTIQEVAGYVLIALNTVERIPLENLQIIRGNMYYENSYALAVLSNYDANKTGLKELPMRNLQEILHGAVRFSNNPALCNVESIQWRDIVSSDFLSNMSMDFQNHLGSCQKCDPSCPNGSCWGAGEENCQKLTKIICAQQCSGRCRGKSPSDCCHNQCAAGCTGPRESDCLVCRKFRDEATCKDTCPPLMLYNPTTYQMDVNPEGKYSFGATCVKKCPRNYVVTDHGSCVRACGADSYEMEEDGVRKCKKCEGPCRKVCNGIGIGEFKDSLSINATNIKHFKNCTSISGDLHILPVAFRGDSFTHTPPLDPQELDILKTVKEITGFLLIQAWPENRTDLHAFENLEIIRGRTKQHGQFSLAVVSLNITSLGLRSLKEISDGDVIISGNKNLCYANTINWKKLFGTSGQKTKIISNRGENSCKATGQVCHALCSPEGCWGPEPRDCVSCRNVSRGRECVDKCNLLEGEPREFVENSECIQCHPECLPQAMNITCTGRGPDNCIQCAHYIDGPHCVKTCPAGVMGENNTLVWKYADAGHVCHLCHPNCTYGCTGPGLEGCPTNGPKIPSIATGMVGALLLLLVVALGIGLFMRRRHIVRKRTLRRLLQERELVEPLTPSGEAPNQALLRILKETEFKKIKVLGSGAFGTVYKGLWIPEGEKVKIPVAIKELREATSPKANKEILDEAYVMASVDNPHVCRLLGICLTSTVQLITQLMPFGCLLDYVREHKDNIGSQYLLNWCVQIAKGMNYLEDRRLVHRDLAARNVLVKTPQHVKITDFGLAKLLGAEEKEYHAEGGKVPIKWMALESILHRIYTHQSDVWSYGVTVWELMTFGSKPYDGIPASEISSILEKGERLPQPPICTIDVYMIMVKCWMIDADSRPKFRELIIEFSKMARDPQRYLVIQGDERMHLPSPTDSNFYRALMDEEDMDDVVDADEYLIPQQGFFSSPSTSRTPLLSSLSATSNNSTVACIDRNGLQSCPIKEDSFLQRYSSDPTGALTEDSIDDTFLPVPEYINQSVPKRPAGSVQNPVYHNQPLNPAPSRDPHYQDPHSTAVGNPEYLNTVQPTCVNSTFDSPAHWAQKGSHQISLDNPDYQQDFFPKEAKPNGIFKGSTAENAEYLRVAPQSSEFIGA
Sequence of Leukocyte tyrosine kinase receptor (Homo sapiens) (P29376 whole entry): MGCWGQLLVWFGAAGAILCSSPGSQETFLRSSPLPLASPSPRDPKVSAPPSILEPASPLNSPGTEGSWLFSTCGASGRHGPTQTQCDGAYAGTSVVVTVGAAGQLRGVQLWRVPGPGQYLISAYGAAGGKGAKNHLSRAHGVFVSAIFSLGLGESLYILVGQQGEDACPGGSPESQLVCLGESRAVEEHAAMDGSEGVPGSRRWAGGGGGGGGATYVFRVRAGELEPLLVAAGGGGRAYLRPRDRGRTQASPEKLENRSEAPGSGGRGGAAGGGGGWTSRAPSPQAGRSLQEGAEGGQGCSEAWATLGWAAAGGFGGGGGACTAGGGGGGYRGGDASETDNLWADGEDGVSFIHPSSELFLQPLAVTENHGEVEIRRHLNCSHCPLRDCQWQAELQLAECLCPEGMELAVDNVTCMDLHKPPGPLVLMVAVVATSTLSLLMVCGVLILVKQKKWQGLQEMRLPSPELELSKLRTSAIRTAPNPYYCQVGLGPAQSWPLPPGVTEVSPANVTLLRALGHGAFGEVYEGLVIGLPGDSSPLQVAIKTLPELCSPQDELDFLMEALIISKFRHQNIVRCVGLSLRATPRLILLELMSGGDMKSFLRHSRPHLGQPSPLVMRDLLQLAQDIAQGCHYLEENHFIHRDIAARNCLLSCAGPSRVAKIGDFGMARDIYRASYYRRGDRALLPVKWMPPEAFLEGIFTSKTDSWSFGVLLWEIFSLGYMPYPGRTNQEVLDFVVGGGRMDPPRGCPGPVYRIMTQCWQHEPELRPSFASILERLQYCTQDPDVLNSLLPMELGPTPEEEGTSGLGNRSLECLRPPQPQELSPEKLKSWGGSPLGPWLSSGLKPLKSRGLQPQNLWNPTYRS
Sequence of Serine/threonine-protein kinase Nek10 (Homo sapiens) (Q6ZWH5 whole entry): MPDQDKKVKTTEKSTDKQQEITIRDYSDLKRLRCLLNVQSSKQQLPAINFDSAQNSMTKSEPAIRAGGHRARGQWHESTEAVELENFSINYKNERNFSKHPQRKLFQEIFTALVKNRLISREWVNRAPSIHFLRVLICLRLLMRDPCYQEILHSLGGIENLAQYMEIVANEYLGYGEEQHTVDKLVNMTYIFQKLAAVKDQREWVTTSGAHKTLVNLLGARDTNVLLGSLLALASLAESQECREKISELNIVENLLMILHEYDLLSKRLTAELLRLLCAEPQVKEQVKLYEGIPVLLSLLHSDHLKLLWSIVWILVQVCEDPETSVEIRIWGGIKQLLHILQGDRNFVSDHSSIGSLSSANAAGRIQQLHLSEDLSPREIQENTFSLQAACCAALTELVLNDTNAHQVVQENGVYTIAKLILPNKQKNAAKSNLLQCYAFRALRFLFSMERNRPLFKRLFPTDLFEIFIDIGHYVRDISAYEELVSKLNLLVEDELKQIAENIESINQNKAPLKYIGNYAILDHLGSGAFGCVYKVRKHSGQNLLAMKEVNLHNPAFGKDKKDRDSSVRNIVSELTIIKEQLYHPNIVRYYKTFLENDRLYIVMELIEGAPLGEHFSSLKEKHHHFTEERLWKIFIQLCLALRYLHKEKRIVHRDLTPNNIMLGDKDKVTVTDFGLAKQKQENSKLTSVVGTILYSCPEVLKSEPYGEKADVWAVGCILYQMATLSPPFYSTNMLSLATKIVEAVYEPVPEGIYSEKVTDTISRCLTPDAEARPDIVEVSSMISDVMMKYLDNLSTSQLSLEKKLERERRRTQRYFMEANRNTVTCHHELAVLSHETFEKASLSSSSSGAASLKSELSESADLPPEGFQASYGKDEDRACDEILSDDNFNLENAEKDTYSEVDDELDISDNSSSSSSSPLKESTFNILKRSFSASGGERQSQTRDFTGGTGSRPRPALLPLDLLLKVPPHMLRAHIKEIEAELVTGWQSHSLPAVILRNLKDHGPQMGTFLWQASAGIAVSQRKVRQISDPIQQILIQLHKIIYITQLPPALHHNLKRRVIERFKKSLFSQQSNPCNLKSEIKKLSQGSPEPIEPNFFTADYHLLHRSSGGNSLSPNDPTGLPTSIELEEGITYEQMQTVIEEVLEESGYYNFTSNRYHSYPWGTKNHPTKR
Sequence of Tyrosine-protein kinase Fgr (Homo sapiens) (P09769 2-529 limits assumed): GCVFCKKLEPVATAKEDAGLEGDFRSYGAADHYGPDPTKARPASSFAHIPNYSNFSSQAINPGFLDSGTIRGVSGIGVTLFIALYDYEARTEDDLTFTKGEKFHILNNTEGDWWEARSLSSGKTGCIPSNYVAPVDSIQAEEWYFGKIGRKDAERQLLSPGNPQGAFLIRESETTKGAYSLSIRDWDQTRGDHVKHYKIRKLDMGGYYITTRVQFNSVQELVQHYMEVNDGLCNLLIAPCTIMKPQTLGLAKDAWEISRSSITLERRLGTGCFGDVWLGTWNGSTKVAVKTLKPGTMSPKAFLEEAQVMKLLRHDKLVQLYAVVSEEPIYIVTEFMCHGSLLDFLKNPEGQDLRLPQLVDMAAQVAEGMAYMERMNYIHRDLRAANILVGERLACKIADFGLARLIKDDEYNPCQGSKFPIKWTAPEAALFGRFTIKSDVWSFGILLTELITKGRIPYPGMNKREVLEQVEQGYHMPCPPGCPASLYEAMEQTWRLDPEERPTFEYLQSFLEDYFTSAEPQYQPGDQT
Sequence of Discoidin domain-containing receptor 2 (Homo sapiens) (Q16832 whole entry, the tested form may be a part): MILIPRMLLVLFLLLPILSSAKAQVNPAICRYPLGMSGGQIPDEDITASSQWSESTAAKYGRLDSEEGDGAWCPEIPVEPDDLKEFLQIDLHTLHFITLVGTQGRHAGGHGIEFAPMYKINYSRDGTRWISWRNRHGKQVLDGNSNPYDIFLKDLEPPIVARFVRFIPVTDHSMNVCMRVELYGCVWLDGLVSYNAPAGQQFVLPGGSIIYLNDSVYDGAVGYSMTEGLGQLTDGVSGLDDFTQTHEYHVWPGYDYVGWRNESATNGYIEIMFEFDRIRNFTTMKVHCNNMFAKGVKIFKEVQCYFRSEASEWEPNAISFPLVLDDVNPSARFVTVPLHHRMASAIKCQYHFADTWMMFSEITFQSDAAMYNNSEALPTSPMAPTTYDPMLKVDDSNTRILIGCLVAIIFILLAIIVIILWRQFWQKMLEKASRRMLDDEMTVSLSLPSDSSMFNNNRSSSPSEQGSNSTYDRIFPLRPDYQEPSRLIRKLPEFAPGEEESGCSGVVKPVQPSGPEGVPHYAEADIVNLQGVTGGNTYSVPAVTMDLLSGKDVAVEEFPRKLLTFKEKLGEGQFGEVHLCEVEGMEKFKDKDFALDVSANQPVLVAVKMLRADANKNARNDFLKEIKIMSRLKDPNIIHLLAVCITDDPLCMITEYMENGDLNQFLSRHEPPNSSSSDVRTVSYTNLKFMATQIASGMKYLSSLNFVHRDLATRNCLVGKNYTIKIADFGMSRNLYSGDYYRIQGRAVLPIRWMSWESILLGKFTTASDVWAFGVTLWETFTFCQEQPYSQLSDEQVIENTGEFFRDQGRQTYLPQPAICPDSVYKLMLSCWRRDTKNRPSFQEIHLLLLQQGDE

The Kd is a measure of binding affinity in units of concentration. Usually AUC(0-t) stands for the area under the concentration-time curve up to a stated or last time point. A low value points to less exposure. One may read the IC50 as the concentration that gives 50% inhibition. With `CN1C(=O)c2sccc2N(C)c2nc(Nc3ccc(S(N)(=O)=O)cc3)ncc21`, the Activity in series [1] was determined as 89%; in [2], 100%; in series [5], 56%; in [6], 70%; in [7], 77%; in series [8], 4.8%. For the same molecule, the Activity in [9] was 82%; in [10], 100%; in series [13], 100%; in [14], 100%; in [15], 100%; in series [16], 100%. Further, the Activity in [18] came out at 100%; in [19] it was 94%; in series [20], 48%; in series [21], 67%; in the series on HepG2 [22], 4.04%. The result with Mus musculus [3] and with Mus musculus [12] was Active. In series [4], the Kd is 19 nM. In the series with HepG2 [11], the inhibition result was “Active”. In [17], this molecule had an AUC(0-t) at 24 h of 993 ng·h/mL. In [23], the IC50 came out at 9.8 nM.
